Activity calls are given as the source filed them. The calls are words filed in the database; no cut-off is given here.
Experiments:
[1] = target: T1, Heat shock protein HSP90 (Homo sapiens) (UniProt P07900+P08238)
HeLa [2] = test: Induction of apoptosis in human HeLa cells assessed as viable cells at 5 uM after 48 hrs by Annexin V/propidium iodide staining based assay (reference value: 95.03 %); format: functional; conditions: read-out: Activity
Procedure, shortened: (§1)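 HeLa cells were seeded at 2 × 10^5 per well in six-well plates and left overnight. They were then treated with 5, 10 or 20 µM for 48 h. Annexin V-FITC/PI staining was done with a commercial kit per its instructions. Early and late apoptotic fractions are given as cumulative percentages relative to untreated control.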

HeLa [3] = test: Induction of apoptosis in human HeLa cells assessed as late apoptotic cells at 5 uM after 48 hrs by Annexin V/propidium iodide staining based assay (reference value: 1.75 %); format: functional
Procedure, shortened: as §1

HeLa [4] = test: Cell cycle arrest in human HeLa cells assessed as accumulation of cells at S phase after 48 hrs by RNase/PI-staining based flow cytometric analysis; format: functional
HeLa [5] = test: Induction of apoptosis in human HeLa cells assessed as decrease in Bcl-2 protein expression after 48 hrs by Western blot analysis; format: functional, cell-based
Procedure, shortened: (§2)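 HeLa cells were treated 48 h with 12.5, 25 or 50 µM, or with DMSO vehicle. Cells were lysed 30 min in RIPA buffer with protease inhibitor cocktail and spun at 12,000 rpm for 15 min at 4 °C. Proteins were run on 6-15% SDS-PAGE and moved to nitrocellulose. Membranes were blocked in 5% non-fat milk in TBS, probed with primary and secondary antibodies, and imaged by chemiluminescence.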

[6] = target: T1, Heat shock protein HSP90 (Homo sapiens); test: Inhibition of Hsp90 in human Hela cells assessed as down regulation of Hsp90 protein expression at 12.5 uM to 50 uM after 48 hrs by Western blot analysis; format: cell-based
Procedure, shortened: as §2

HeLa [7] = test: Antiproliferative activity against human HeLa cells assessed as reduction in cell viability after 48 hrs by MTT assay; format: functional, cell-based
Procedure, shortened: (§3)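 HepG2 or HeLa cells in DMEM with 10% FBS and 1% penicillin-streptomycin were preincubated 24 h (37 °C, 5% CO2). They were then exposed for 48 h to 1, 5, 10, 20, 50 and 100 µM, diluted in medium from DMSO stocks. MTT (5 mg/mL, 20 µL) was added for 4 h, formazan dissolved in DMSO, and A490 read. Each concentration was run in triplicate. IC50 is the mean from dose-response curves of at least three independent experiments; cisplatin was the positive control.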

HeLa [8] = test: Induction of apoptosis in human HeLa cells assessed as late apoptotic cells at 10 uM after 48 hrs by Annexin V/propidium iodide staining based assay (reference value: 1.75 %); format: functional
Procedure, shortened: as §1

HeLa [9] = test: Induction of apoptosis in human HeLa cells assessed as increase in ratio of Bax to Bcl-2 protein expression 12.5 to 50 uM after 48 hrs by Western blot analysis; format: functional, cell-based
Procedure, shortened: as §2

HeLa [10] = test: Induction of apoptosis in human HeLa cells assessed as accumulation of […] cells at 5 uM after 48 hrs by Annexin V/propidium iodide staining based assay (reference value: 0 %); format: functional
Procedure, shortened: as §1

HeLa [11] = test: Induction of apoptosis in human HeLa cells assessed as increase in cleaved caspase 3 protein expression after 48 hrs by Western blot analysis; format: functional, cell-based
Procedure, shortened: as §2

MDA-MB-231 = test: Antiproliferative activity against human MDA-MB-231 cells assessed as reduction in cell viability after 48 hrs by MTT assay; format: functional, cell-based; conditions: MDA-MB-231, 48 h
HeLa [12] = test: Cell cycle arrest in human HeLa cells assessed as accumulation of cells at S phase at 5 uM after 48 hrs by RNase/PI-staining based flow cytometric analysis (reference value: 17.24 %); format: functional
HeLa [13] = test: Cell cycle arrest in human HeLa cells assessed as accumulation of cells at S phase at 20 uM after 48 hrs by RNase/PI-staining based flow cytometric analysis (reference value: 17.24 %); format: functional
HeLa [14] = test: Induction of apoptosis in human HeLa cells assessed as late apoptotic cells at 20 uM after 48 hrs by Annexin V/propidium iodide staining based assay (reference value: 1.75 %); format: functional
Procedure, shortened: as §1

HeLa [15] = test: Cell cycle arrest in human HeLa cells assessed as accumulation of cells at G2/M phase at 20 uM after 48 hrs by RNase/PI-staining based flow cytometric analysis (reference value: 11.69 %); format: functional
HeLa [16] = test: Induction of apoptosis in human HeLa cells assessed as necrotic cells at 10 uM after 48 hrs by Annexin V/propidium iodide staining based assay (reference value: 0 %); format: functional
Procedure, shortened: as §1

HeLa [17] = test: Induction of apoptosis in human HeLa cells assessed as viable cells at 10 uM after 48 hrs by Annexin V/propidium iodide staining based assay (reference value: 95.03 %); format: functional; conditions: read-out: Activity
Procedure, shortened: as §1

HeLa [18] = test: Induction of apoptosis in human HeLa cells assessed as early apoptotic cells at 10 uM after 48 hrs by Annexin V/propidium iodide staining based assay (reference value: 3.22 %); format: functional
Procedure, shortened: as §1

HeLa [19] = test: Induction of apoptosis in human HeLa cells assessed as necrotic cells at 20 uM after 48 hrs by Annexin V/propidium iodide staining based assay (reference value: 0 %); format: functional
Procedure, shortened: as §1

HeLa [20] = test: Cell cycle arrest in human HeLa cells assessed as accumulation of cells at G2/M phase at 10 uM after 48 hrs by RNase/PI-staining based flow cytometric analysis (reference value: 11.69 %); format: functional
HeLa [21] = test: Cell cycle arrest in human HeLa cells assessed as accumulation of cells at S phase at 10 uM after 48 hrs by RNase/PI-staining based flow cytometric analysis (reference value: 17.24 %); format: functional
HeLa [22] = test: Cell cycle arrest in human HeLa cells assessed as accumulation of cells at G0/G1 phase at 5 uM after 48 hrs by RNase/PI-staining based flow cytometric analysis (reference value: 71.07 %); format: functional
HeLa [23] = test: Cell cycle arrest in human HeLa cells assessed as accumulation of cells at G2/M phase at 5 uM after 48 hrs by RNase/PI-staining based flow cytometric analysis (reference value: 11.69 %); format: functional
HeLa [24] = test: Induction of apoptosis in human HeLa cells assessed as early apoptotic cells at 5 uM after 48 hrs by Annexin V/propidium iodide staining based assay (reference value: 3.22 %); format: functional
Procedure, shortened: as §1

HepG2 = test: Antiproliferative activity against human HepG2 cells assessed as reduction in cell viability after 48 hrs by MTT assay; format: functional, cell-based; conditions: HepG2, 48 h
Procedure, shortened: as §3

HeLa [25] = test: Cell cycle arrest in human HeLa cells assessed as accumulation of cells at G0/G1 phase at 10 uM after 48 hrs by RNase/PI-staining based flow cytometric analysis analysis (reference value: 71.07 %); format: functional
HeLa [26] = test: Induction of apoptosis in human HeLa cells assessed as early apoptotic cells at 20 uM after 48 hrs by Annexin V/propidium iodide staining based assay (reference value: 3.22 %); format: functional
Procedure, shortened: as §1

HeLa [27] = test: Induction of apoptosis in human HeLa cells assessed as increase in Bax protein expression after 48 hrs by Western blot analysis; format: functional, cell-based
Procedure, shortened: as §2

HeLa [28] = test: Cell cycle arrest in human HeLa cells assessed as accumulation of cells at G0/G1 phase at 20 uM after 48 hrs by RNase/PI-staining based flow cytometric analysis (reference value: 71.07 %); format: functional
HeLa [29] = test: Induction of apoptosis in human HeLa cells assessed as viable cells at 20 uM after 48 hrs by Annexin V/propidium iodide staining based assay (reference value: 95.03 %); format: functional; conditions: read-out: Activity
Procedure, shortened: as §1

HeLa [30] = test: Induction of apoptosis in human HeLa cells assessed as decrease in protected caspase 3 protein expression after 48 hrs by Western blot analysis; format: functional, cell-based
Procedure, shortened: as §2

For `Nc1c2c(nc3ccc(C(F)(F)F)cc13)N1C[C@@H]3CCCN4CCC[C@@H]([C@H]34)[C@H]1CC2`, the ΔTm [1] was 10.9 °C, the viability at 5 µM (HeLa [2]) was 72% and the Activity (HeLa [3]) was 8.79%. For the same molecule, the Activity (HeLa [4]) was “Dose-dependent effect”, the Activity (HeLa [5]) was “Dose-dependent effect” and the inhibition [6] was “Active”. For the same molecule, the IC50 (HeLa [7]) was 19.6 µM, the Activity (HeLa [8]) was 17.3% and the Activity (HeLa [9]) was “Active”. For the same molecule, the Activity (HeLa [10]) was 8.79%, the Activity (HeLa [11]) was “Dose-dependent effect” and the IC50 (MDA-MB-231) was 22.1 µM. For the same molecule, the Activity (HeLa [12]) was 21.64%, the Activity (HeLa [13]) was 40.12% and the Activity (HeLa [14]) was 21.17%. The Activity (HeLa [15]) was 2.93%, the Activity (HeLa [16]) was 4.06% and the viability at 10 µM (HeLa [17]) was 50.1%. It also gave an Activity (HeLa [18]) of 28.57%, an Activity (HeLa [19]) of 2.62% and an Activity (HeLa [20]) of 10.86%. The Activity (HeLa [21]) was 26.67%, the Activity (HeLa [22]) was 65.53% and the Activity (HeLa [23]) was 12.83%. For the same molecule, the Activity (HeLa [24]) was 17.51%, the IC50 (HepG2) was 16.1 µM and the Activity (HeLa [25]) was 62.47%. For the same molecule, the Activity (HeLa [26]) was 38.07%, the Activity (HeLa [27]) was “Dose-dependent effect” and the Activity (HeLa [28]) was 56.95%. For the same molecule, the viability at 20 µM (HeLa [29]) was 38.1% and the Activity (HeLa [30]) was “Dose-dependent effect”.
